Data as given in ChEMBL document CHEMBL4602693, “Structural Effect on Adjuvanticity of Saponins” (J Med Chem, 2020).
Activity calls are given as the source filed them. No cut-off for these calls is given here.

What was measured:
Format in all cases: functional, organism-based
Mus musculus [1] = assay: Immunostimulatory activity in ovalbumin-immunized BALB/c mouse assessed as potentiation of OVA specific antibody response by measuring increase in serum anti-OVA IgG level at 100 ug, sc administered at 14 days interval for 3 times and measured at 4 to 6 week post OVA immunization by ELISA
Summary of the method: (§1)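 Female BALB/c mice, 8-10 weeks old, six per group. Given OVA (20 μg) s.c. alone or with 100 μg saponin adjuvant on days 0, 14 and 28. Tail-vein blood was taken before each dose and 2 weeks after the last. Serum anti-OVA IgG, IgG1 or IgG2a was measured by ELISA on OVA-coated (0.1 μg/ml) plates with serial two-fold dilutions in duplicate.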

Mus musculus [2] = assay: Immunostimulatory activity in ovalbumin-immunized BALB/c mouse assessed as potentiation of OVA specific Th1 immune response by measuring increase in serum anti-OVA IgG2a level at 100 ug, sc administered at 14 days interval for 3 times and measured at 4 to 6 week post OVA immunization by ELISA; summary of the method: as §1
Mus musculus [3] = assay: Immunostimulatory activity in rHagB-immunized BALB/c mouse assessed as potentiation of rHagB specific Th2 immune response by measuring increase in serum anti-rHagB IgG1 level at 100 ug, sc administered at 14 days interval for 3 times and measured at 2 to 4 week post rHagB immunization by ELISA
Summary of the method: (§2)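 Female BALB/c mice, 8-10 weeks old, six per group. Given His-tag-purified recombinant HagB (35 μg) s.c. alone or with 100 μg saponin adjuvant on days 0, 14 and 28. Serum was collected before each dose and 2 weeks post-final. Anti-rHagB IgG, IgG1 or IgG2a was measured by ELISA on rHagB-coated (1 μg/ml) plates with duplicate serial dilutions.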

Mus musculus [4] = assay: Immunostimulatory activity in ovalbumin-immunized BALB/c mouse assessed as potentiation of OVA specific Th2 immune response by measuring increase in serum anti-OVA IgG1 level at 100 ug, sc administered at 14 days interval for 3 times and measured at 4 to 6 week post OVA immunization by ELISA; summary of the method: as §1
Mus musculus [5] = assay: Immunostimulatory activity in rHagB-immunized BALB/c mouse assessed as potentiation of rHagB specific Th1 immune response by measuring increase in serum anti-rHagB IgG2a level at 100 ug, sc administered at 14 days interval for 3 times and measured at 2 to 6 week post rHagB immunization by ELISA; summary of the method: as §2
Mus musculus [6] = assay: Immunostimulatory activity in rHagB-immunized BALB/c mouse assessed as potentiation of rHagB specific antibody response by measuring increase in serum anti-rHagB IgG level at 100 ug, sc administered at 14 days interval for 3 times and measured at 2 to 4 week post rHagB immunization by ELISA; summary of the method: as §2
Mus musculus [7] = assay: Immunostimulatory activity in ovalbumin-immunized BALB/c mouse assessed as potentiation of OVA specific Th2 immune response by measuring increase in serum anti-OVA IgG1 level at 100 ug, sc administered at 14 days interval for 3 times and measured at 4 week post OVA immunization by ELISA; summary of the method: as §1
Mus musculus [8] = assay: Immunostimulatory activity in ovalbumin-immunized BALB/c mouse assessed as potentiation of OVA specific Th2 immune response by measuring increase in serum anti-OVA IgG1 level at 100 ug, sc administered at 14 days interval for 3 times and measured at 6 week post OVA immunization by ELISA; summary of the method: as §1
Mus musculus [9] = assay: Immunostimulatory activity in rHagB-immunized BALB/c mouse assessed as potentiation of rHagB specific Th2 immune response by measuring increase in serum anti-rHagB IgG1 level at 100 ug, sc administered at 14 days interval for 3 times and measured at 6 week post rHagB immunization by ELISA; summary of the method: as §2
Mus musculus [10] = assay: Immunostimulatory activity in rHagB-immunized BALB/c mouse assessed as potentiation of rHagB specific antibody response by measuring increase in serum anti-rHagB IgG level at 100 ug, sc administered at 14 days interval for 3 times and measured at 6 week post rHagB immunization by ELISA; summary of the method: as §2

SMILES | Activity (Mus musculus [1]) | Activity (Mus musculus [2]) | Activity (Mus musculus [3]) | Activity (Mus musculus [4]) | Activity (Mus musculus [5]) | Activity (Mus musculus [6]) | Activity (Mus musculus [7]) | Activity (Mus musculus [8]) | Activity (Mus musculus [9]) | Activity (Mus musculus [10])
C[C@@H]1O[C@@H](O[C@H]2[C@H](O)[C@@H](C(=O)NCCCCCCCCCCC(=O)OCc3ccccc3)O[C@@H](O[C@H]3CC[C@]4(C)[C@H]5CC=C6[C@@H]7CC(C)(C)CC[C@]7(C(=O)O[C@@H]7O[C@H](C)[C@H](O)[C@H](O)[C@H]7O[C@H]7O[C@@H](C)[C@H](O[C@H]8OC[C@H](O)[C@@H](O)[C@@H]8O)[C@@H](O[C@@H]8O[C@H](CO)[C@@H](O)[C@H](O[C@@H]9OC[C@@H](O)[C@H](O)[C@H]9O)[C@H]8O)[C@H]7O)[C@H](O)C[C@@]6(C)[C@]5(C)CC[C@H]4[C@]3(C)C=O)[C@@H]2O[C@@H]2O[C@H](CO)[C@H](O)[C@H](O)[C@H]2O)[C@H](O)[C@H](O)[C@H]1O | Active | Active | Active | Active | Active | Active | – | – | – | –
C[C@@H]1O[C@@H](O[C@H]2[C@H](O)[C@@H](C(=O)NCCCCCCCCCCC(=O)O)O[C@@H](O[C@H]3CC[C@]4(C)[C@H]5CC=C6[C@@H]7CC(C)(C)CC[C@]7(C(=O)O[C@@H]7O[C@H](C)[C@H](O)[C@H](O)[C@H]7O[C@H]7O[C@@H](C)[C@H](O[C@H]8OC[C@H](O)[C@@H](O)[C@@H]8O)[C@@H](O[C@@H]8O[C@H](CO)[C@@H](O)[C@H](O[C@@H]9OC[C@@H](O)[C@H](O)[C@H]9O)[C@H]8O)[C@H]7O)[C@H](O)C[C@@]6(C)[C@]5(C)CC[C@H]4[C@]3(C)C=O)[C@@H]2O[C@@H]2O[C@H](CO)[C@H](O)[C@H](O)[C@H]2O)[C@H](O)[C@H](O)[C@H]1O | Active | – | Active | – | Active | Active | Active | inactive | – | –
C[C@@H]1O[C@H](O[C@H]2[C@H](OC(=O)[C@]34CCC(C)(C)C[C@H]3C3=CC[C@@H]5[C@@]6(C)CC[C@H](O[C@@H]7O[C@H](C(=O)NCCCCCCCCCCC(=O)O)[C@@H](O)[C@H](O[C@@H]8OC[C@@H](O)[C@H](O)[C@H]8O)[C@H]7O[C@@H]7O[C@H](CO)[C@H](O)[C@H](O)[C@H]7O)[C@@](C)(C=O)[C@@H]6CC[C@@]5(C)[C@]3(C)C[C@H]4O)O[C@H](C)[C@H](O)[C@@H]2O)[C@H](O)[C@H](O[C@@H]2O[C@H](CO)[C@@H](O)[C@H](O)[C@H]2O)[C@H]1O[C@H]1OC[C@H](O)[C@@H](O[C@H]2OC[C@H](O)[C@@H](O)[C@@H]2O)[C@@H]1O | – | – | Active | – | Active | Active | – | – | Active | –
CCCCCCCCCCCCNC(=O)[C@H]1O[C@@H](O[C@H]2CC[C@]3(C)[C@H]4CC=C5[C@@H]6CC(C)(C)CC[C@]6(C(=O)O[C@@H]6O[C@H](C)[C@H](O)[C@H](O)[C@H]6O[C@@H]6O[C@@H](C)[C@H](O[C@@H]7OC[C@@H](O)[C@H](O[C@@H]8OC[C@](O)(CO)[C@H]8O)[C@H]7O)[C@@H](O)[C@H]6O)[C@H](O)C[C@@]5(C)[C@]4(C)CC[C@H]3[C@]2(C)C=O)[C@H](O[C@@H]2O[C@H](CO)[C@H](O)[C@H](O)[C@H]2O)[C@@H](O[C@@H]2OC[C@@H](O)[C@H](O)[C@H]2O)[C@@H]1O | Active | Active | Active | Active | Active | Active | – | – | – | Active
C[C@@H]1O[C@H](O[C@H]2[C@H](OC(=O)[C@]34CCC(C)(C)C[C@H]3C3=CC[C@@H]5[C@@]6(C)CC[C@H](O[C@@H]7O[C@H](C(=O)NCCCCCCCCCCC(=O)OCc8ccccc8)[C@@H](O)[C@H](O[C@@H]8OC[C@@H](O)[C@H](O)[C@H]8O)[C@H]7O[C@@H]7O[C@H](CO)[C@H](O)[C@H](O)[C@H]7O)[C@@](C)(C=O)[C@@H]6CC[C@@]5(C)[C@]3(C)C[C@H]4O)O[C@H](C)[C@H](O)[C@@H]2O)[C@H](O)[C@H](O[C@@H]2O[C@H](CO)[C@@H](O)[C@H](O)[C@H]2O)[C@H]1O[C@H]1OC[C@H](O)[C@@H](O[C@H]2OC[C@H](O)[C@@H](O)[C@@H]2O)[C@@H]1O | – | – | Active | – | Active | Active | – | – | Active | –
C[C@@H]1O[C@@H](O[C@H]2[C@H](O)[C@@H](C(=O)NCCCCCCCCCCC(=O)OCc3ccccc3)O[C@@H](O[C@H]3CC[C@]4(C)[C@H]5CC=C6[C@@H]7CC(C)(C)CC[C@]7(C(=O)O[C@@H]7O[C@H](C)[C@H](O)[C@H](O)[C@H]7O[C@H]7O[C@@H](C)[C@H](O[C@H]8OC[C@H](O)[C@@H](O)[C@@H]8O)[C@@H](O[C@@H]8O[C@H](CO)[C@@H](O)[C@H](O[C@@H]9OC[C@@H](O)[C@H](O)[C@H]9O)[C@H]8O)[C@H]7O)CC[C@@]6(C)[C@]5(C)CC[C@H]4[C@]3(C)C=O)[C@@H]2O[C@@H]2O[C@H](CO)[C@H](O)[C@H](O)[C@H]2O)[C@H](O)[C@H](O)[C@H]1O | Active | Active | – | Active | – | – | – | – | – | –
CCCCCCCCCCCCNC(=O)[C@H]1O[C@@H](O[C@H]2CC[C@]3(C)[C@H]4CC=C5[C@@H]6CC(C)(C)CC[C@]6(C(=O)O[C@@H]6O[C@H](C)[C@H](O)[C@H](O)[C@H]6O[C@H]6O[C@@H](C)[C@H](O[C@H]7OC[C@H](O)[C@@H](O)[C@@H]7O)[C@@H](O[C@@H]7O[C@H](CO)[C@@H](O)[C@H](O[C@@H]8OC[C@@H](O)[C@H](O)[C@H]8O)[C@H]7O)[C@H]6O)CC[C@@]5(C)[C@]4(C)CC[C@H]3[C@]2(C)C=O)[C@H](O[C@@H]2O[C@H](CO)[C@H](O)[C@H](O)[C@H]2O)[C@@H](O[C@@H]2O[C@@H](C)[C@H](O)[C@@H](O)[C@H]2O)[C@@H]1O | Active | Active | – | Active | – | – | – | – | – | –
C[C@@H]1O[C@@H](O[C@H]2[C@H](O)[C@@H](C(=O)NCCCCCCCCCCC(=O)O)O[C@@H](O[C@H]3CC[C@]4(C)[C@H]5CC=C6[C@@H]7CC(C)(C)CC[C@]7(C(=O)O[C@@H]7O[C@H](C)[C@H](O)[C@H](O)[C@H]7O[C@H]7O[C@@H](C)[C@H](O[C@H]8OC[C@H](O)[C@@H](O)[C@@H]8O)[C@@H](O[C@@H]8O[C@H](CO)[C@@H](O)[C@H](O[C@@H]9OC[C@@H](O)[C@H](O)[C@H]9O)[C@H]8O)[C@H]7O)CC[C@@]6(C)[C@]5(C)CC[C@H]4[C@]3(C)C=O)[C@@H]2O[C@@H]2O[C@H](CO)[C@H](O)[C@H](O)[C@H]2O)[C@H](O)[C@H](O)[C@H]1O | Active | Active | – | Active | – | – | – | – | – | –
